Calls of active or inactive are those of the source.
Legend:
[1] = target: 5-hydroxytryptamine receptor 5A (Homo sapiens, UniProt P47898); assay: Displacement of [3H]LSD from human recombinant 5-HT5A receptor expressed in cell membrane after 1.5 hrs by scintillation counting analysis; format: cell membranes
[2] = target: T1, 5-hydroxytryptamine receptor 2A (Homo sapiens, UniProt P28223); assay: Displacement of [3H]ketanserin from recombinant human 5-HT2A receptor expressed in cell membrane after 1.5 hrs by scintillation counting analysis; format: cell membranes
Method in brief: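 Cloned human 5-HT2A receptor stably expressed in CHO cells; displacement of [3H]-ketanserin.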

[3] = target: T1, 5-hydroxytryptamine receptor 2A; assay: Displacement of [3H]-ketanserin from recombinant human 5HT2A receptor expressed in CHOK1 cells measured after 1 hr by microbeta counting method; format: cell-based
Method in brief: (§1)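 Radioligand displacement on cloned human receptors stably expressed in HEK-293 cells, except 5-HT2A, which was expressed in CHO cells. Radioligands: [3H]-LSD for 5-HT6, [3H]-5-CT for 5-HT7, [3H]-ketanserin for 5-HT2A, [3H]-raclopride for D2.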

[4] = target: T2, 5-hydroxytryptamine receptor 1A (Homo sapiens, UniProt P08908); assay: Displacement of [3H]-8-OH-DPAT from recombinant human 5HT1A receptor expressed in HEK293 cells measured after 1 hr by microbeta counting method; format: cell-based
T2 sequence (P08908 whole entry): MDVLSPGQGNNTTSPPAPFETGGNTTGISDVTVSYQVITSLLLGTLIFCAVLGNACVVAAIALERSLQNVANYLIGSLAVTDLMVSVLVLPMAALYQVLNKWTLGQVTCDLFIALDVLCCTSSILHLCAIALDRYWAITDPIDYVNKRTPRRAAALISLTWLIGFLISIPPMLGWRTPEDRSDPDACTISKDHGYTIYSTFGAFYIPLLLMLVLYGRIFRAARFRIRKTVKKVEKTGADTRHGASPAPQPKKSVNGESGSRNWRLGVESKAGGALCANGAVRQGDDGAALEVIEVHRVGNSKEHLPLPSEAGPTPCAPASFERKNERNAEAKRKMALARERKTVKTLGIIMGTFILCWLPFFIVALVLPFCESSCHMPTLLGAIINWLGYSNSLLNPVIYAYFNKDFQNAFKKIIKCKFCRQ
Method in brief: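 Cloned human 5-HT1A receptor stably expressed in HEK-293 cells; displacement of [3H]-8-OH-DPAT.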

[5] = target: 5-hydroxytryptamine receptor 7 (Homo sapiens, UniProt P34969); assay: Displacement of [3H]-5-CT from recombinant human 5HT7b receptor expressed in HEK293 cells measured after 1 hr by microbeta counting method; format: cell-based; method in brief: as §1
D(2) dopamine receptor = D(2) dopamine receptor (Homo sapiens, UniProt P14416); assay: Displacement of [3H]-raclopride from recombinant human D2LR receptor expressed in HEK293 cells measured after 1 hr by microbeta counting method; format: cell-based; method in brief: as §1
[6] = target: T3, 5-hydroxytryptamine receptor 6 (Homo sapiens, UniProt P50406); assay: Displacement of [3H]-LSD from recombinant human 5HT6 receptor expressed in HEK293 cells measured after 1 hr by microbeta counting method; format: cell-based; method in brief: as §1
CYP2C9 = CYP2C9 (Homo sapiens, UniProt P11712); assay: Inhibition of CYP2C9 (unknown origin) assessed as residual activity at 25 uM using beetle D-luciferin as substrate by CYP450-Glo assay relative to control; format: ADME; settings: CYP2C9 enzyme (unknown origin), probe beetle D-luciferin, read-out: Activity
Method in brief: (§2)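 Luminescent P450-Glo assays for CYP3A4, CYP2D6 and CYP2C9 run per the kit protocol. Triplicate wells, final concentrations 0.01–25 μM, same across all three isoforms. Activity given as % of control.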

Mus musculus [7] = assay: Reversal of MK-801-induced cognitive impairment in mouse assessed increase in novel object recognition at 1 mg/kg treated for 60 mins followed by MK-801 addition 30 mins prior to testing by novel object recognition test; format: functional, organism-based
Method in brief: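 Mice adapted to an open field for 10 min. Next day: MK-801 0.3 mg kg-1 i.p. given 30 min before training, with the test compound given 60 min before MK-801. Training (T1) used two identical objects; in the retention trial 1 h later one object was replaced by a novel one. Exploration of each object was scored over 5 min. Means ± SEM.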

[8] = Toxicity in albino Swiss mouse assessed as effect on body temperature at 1 to 15 mg/kg; format: organism-based; settings: in vivo
Method in brief: (§3)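 Albino Swiss mice housed singly 24 h before test, dosed 1, 5 or 15 mg kg-1 60 min before test. Rectal temperature read to 0.1 °C at t = 0 (T1) and +15 min (T2) after transfer to a new cage. SIH taken as T2 − T1; T1 compared with vehicle for basal temperature effect. Groups of 8–10; one-way ANOVA with Dunnett's test.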

[9] = Permeability of the compound by PAMPA; format: ADME; settings: read-out: permeability
Method in brief: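 Passive permeability measured on a pre-coated PAMPA plate system. Concentrations were quantified against calibration curves made by capillary electrophoresis with diode-array detection. The permeability coefficient Pe is reported in 10^-6 cm s^-1 as mean ± SD of triplicates.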

Cytochrome P450 3A4 = Cytochrome P450 3A4 (Homo sapiens, UniProt P08684); assay: Inhibition of CYP3A4 (unknown origin) using beetle D-luciferin as substrate by CYP450-Glo assay; format: ADME
[10] = Drug metabolism in human liver microsomes measured after 120 mins in presence of NADPH generating system by UPLC analysis; format: ADME, Microsome; settings: microsomes, 2 h
Method in brief: (§4)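 Incubation with human, rat or mouse liver microsomes for 120 min at 37 °C with an NADPH regeneration system. Reaction mixtures analysed by UPLC for metabolites and % substrate metabolized.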

P-glycoprotein (ABCB1) = P-glycoprotein (ABCB1) (Homo sapiens, UniProt P08183); assay: Inhibition of recombinant human membrane bound Pgp assessed as basal ATP consumption at 100 uM after 40 mins by Pgp-Glo luminescence assay relative to control; parameters: scale not given: the % may be the effect or the level left; settings: read-out: Activity
Method in brief: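 Pgp-Glo luminescence assay measuring Pgp ATP consumption. Compounds incubated with Pgp membranes at 100 μM for 40 min at 37 °C in triplicate. Na3VO4 (100 μM) used as reference inhibitor and verapamil (200 μM) as stimulator; basal activity taken as the vanadate-versus-untreated signal difference.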

[11] = Hepatotoxicity against human HepG2 cells assessed as ATP level at 100 uM after 3 hrs by CellTiter-Glo luminescent cell viability assay relative to control; format: toxicity, cell-based; settings: read-out: Activity
Method in brief: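 HepG2 cells exposed 3 h at 1, 10 and 100 μM. […] Run in quadruplicate; result given as % of control.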

Mus musculus [12] = assay: Anxiolytic-like activity in albino Swiss mouse assessed as reduction in stress-induced hyperthermia by measuring reduction in body temperature at 15 mg/kg administered 60 mins prior to testing measured for 15 mins; format: functional, organism-based; method in brief: as §3
[13] = Mutagenicity in Salmonella typhimurium TA100 assessed as revertant colonies at 10 uM by Ames test; format: toxicity; settings: salmonella enterica subsp. enterica serovar typhimurium
Method in brief: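 Ames microplate fluctuation assay with S. typhimurium TA100 in 384-well format, run in triplicate. Medium control baseline defined as mean revertants in growth medium + 1% DMSO plus one SD. Positive wells counted; a 2-fold increase over baseline flagged as a mutagen alert.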

Homo sapiens = organism: Homo sapiens; assay: Selectivity ratio of Ki for displacement of [3H]-8-OH-DPAT from recombinant human 5HT1A receptor expressed in HEK293 cell membranes to Ki for displacement of [3H]-5-CT from recombinant human 5HT7b receptor expressed in HEK293 cell membranes
[14] = Drug metabolism in mouse liver microsomes measured after 120 mins in presence of NADPH generating system by UPLC analysis; format: ADME, Microsome; settings: read-out: Drug metabolism; method in brief: as §4
[15] = Retention time of the compound in mouse liver microsomes in presence of NADPH generating system by UPLC analysis; format: ADME, Microsome; method in brief: as §4
CYP2D6 = CYP2D6 (Homo sapiens, UniProt P10635); assay: Inhibition of CYP2D6 (unknown origin) assessed as residual activity at 10 uM using beetle D-luciferin as substrate by CYP450-Glo assay relative to control; format: ADME; settings: CYP2D6 enzyme (unknown origin), probe beetle D-luciferin, read-out: Activity; method in brief: as §2
Cytochrome P450 2D6 = Cytochrome P450 2D6 (Homo sapiens, UniProt P10635); assay: Inhibition of CYP2D6 (unknown origin) using beetle D-luciferin as substrate by CYP450-Glo assay; format: ADME
[16] = Drug metabolism in rat liver microsomes measured after 120 mins in presence of NADPH generating system by UPLC analysis; format: ADME, Microsome; settings: liver microsomes, read-out: Drug metabolism; method in brief: as §4
CYP3A4 = CYP3A4 (Homo sapiens, UniProt P08684); assay: Inhibition of CYP3A4 (unknown origin) assessed as residual activity at 10 uM using beetle D-luciferin as substrate by CYP450-Glo assay relative to control; format: ADME; settings: CYP3A4 enzyme (unknown origin), probe beetle D-luciferin, read-out: Activity; method in brief: as §2
[17] = target: T3, 5-hydroxytryptamine receptor 6; assay: Displacement of [3H]LSD from human recombinant 5-HT6 receptor expressed in cell membrane after 1.5 hrs by scintillation counting analysis; format: cell membranes
Method in brief: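 Cloned human 5-HT6 receptor stably expressed in HEK-293 cells; displacement of [3H]-LSD.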

T1 sequence (P28223 whole entry): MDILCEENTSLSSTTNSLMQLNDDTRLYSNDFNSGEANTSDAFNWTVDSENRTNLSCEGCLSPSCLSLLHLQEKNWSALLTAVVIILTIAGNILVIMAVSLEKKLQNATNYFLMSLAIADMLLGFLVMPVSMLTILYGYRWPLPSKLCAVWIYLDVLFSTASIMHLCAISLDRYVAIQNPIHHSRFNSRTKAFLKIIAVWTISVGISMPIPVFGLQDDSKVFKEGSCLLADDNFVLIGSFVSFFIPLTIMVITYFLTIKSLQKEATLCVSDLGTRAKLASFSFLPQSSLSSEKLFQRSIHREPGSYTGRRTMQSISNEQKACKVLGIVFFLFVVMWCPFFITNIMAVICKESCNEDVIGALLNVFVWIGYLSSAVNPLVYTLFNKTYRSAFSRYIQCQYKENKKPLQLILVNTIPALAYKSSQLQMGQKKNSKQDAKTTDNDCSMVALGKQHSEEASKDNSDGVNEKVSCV
Chain of D(2) dopamine receptor (P14416 whole entry): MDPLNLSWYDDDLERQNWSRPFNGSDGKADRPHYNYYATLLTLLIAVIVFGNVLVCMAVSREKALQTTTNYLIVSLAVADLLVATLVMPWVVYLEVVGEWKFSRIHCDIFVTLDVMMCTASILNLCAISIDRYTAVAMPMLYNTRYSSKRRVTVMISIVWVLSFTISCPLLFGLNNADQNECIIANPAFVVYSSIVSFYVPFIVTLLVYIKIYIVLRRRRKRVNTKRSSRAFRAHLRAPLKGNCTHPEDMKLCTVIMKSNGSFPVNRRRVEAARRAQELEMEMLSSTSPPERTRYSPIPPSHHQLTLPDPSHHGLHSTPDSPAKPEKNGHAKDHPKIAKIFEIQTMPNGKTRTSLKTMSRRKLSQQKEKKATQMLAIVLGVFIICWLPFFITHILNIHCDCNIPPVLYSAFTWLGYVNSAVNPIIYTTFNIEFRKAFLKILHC
T3 sequence (P50406 whole entry): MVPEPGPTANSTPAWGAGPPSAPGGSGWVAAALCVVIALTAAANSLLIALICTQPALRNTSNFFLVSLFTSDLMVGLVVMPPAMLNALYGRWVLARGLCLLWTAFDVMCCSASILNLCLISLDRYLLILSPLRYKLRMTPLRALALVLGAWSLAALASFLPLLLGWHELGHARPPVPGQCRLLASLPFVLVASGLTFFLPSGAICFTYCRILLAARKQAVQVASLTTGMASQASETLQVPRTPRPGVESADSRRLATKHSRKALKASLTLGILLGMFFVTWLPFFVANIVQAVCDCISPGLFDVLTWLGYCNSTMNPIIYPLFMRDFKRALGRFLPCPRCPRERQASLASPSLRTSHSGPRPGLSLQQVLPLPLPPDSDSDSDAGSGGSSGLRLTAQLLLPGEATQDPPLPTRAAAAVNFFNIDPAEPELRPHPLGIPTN
Chain of 5-hydroxytryptamine receptor 5A (P47898 whole entry): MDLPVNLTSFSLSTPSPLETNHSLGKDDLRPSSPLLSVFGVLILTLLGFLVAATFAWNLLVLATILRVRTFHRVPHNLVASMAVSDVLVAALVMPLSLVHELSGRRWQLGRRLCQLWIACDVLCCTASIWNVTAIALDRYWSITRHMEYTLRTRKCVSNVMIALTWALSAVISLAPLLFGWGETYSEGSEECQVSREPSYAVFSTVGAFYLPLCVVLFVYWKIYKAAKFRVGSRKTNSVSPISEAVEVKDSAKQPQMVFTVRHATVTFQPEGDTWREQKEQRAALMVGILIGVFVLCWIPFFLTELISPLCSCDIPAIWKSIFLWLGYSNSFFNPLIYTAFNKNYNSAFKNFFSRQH
Chain of P-glycoprotein (ABCB1) (P08183 whole entry): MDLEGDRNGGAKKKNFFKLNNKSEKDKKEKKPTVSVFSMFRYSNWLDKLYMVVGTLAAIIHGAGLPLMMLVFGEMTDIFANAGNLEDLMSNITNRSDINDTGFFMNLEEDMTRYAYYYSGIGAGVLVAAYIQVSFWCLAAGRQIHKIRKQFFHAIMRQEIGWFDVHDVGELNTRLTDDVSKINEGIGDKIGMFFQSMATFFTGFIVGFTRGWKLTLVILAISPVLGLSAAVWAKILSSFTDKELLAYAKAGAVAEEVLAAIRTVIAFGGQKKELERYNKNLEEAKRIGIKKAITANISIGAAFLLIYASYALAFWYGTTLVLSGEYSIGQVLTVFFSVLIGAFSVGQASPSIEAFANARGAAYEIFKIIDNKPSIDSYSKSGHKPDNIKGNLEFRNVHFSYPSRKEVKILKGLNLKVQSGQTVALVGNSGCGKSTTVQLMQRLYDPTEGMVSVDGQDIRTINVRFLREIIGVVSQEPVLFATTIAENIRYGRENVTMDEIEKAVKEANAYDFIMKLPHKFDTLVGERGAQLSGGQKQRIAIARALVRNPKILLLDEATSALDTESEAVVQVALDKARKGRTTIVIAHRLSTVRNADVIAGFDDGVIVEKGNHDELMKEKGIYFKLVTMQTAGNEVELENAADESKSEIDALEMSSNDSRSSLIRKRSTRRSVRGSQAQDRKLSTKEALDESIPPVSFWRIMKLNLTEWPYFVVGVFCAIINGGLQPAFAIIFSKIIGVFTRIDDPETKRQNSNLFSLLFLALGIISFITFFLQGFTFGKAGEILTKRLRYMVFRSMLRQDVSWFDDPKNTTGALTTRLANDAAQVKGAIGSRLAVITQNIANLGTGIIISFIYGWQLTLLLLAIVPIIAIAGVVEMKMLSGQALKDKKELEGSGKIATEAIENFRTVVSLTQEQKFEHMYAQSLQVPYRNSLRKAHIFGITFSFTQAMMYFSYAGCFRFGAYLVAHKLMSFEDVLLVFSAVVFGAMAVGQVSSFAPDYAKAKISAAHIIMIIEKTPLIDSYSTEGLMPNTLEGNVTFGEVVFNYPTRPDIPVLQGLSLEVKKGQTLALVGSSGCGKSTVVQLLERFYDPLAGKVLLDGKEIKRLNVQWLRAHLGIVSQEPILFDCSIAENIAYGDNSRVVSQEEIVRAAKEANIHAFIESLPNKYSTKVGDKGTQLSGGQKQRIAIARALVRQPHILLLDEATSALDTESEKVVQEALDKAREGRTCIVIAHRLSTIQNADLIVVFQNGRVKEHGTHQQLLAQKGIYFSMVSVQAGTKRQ
Chain of 5-hydroxytryptamine receptor 7 (P34969 whole entry): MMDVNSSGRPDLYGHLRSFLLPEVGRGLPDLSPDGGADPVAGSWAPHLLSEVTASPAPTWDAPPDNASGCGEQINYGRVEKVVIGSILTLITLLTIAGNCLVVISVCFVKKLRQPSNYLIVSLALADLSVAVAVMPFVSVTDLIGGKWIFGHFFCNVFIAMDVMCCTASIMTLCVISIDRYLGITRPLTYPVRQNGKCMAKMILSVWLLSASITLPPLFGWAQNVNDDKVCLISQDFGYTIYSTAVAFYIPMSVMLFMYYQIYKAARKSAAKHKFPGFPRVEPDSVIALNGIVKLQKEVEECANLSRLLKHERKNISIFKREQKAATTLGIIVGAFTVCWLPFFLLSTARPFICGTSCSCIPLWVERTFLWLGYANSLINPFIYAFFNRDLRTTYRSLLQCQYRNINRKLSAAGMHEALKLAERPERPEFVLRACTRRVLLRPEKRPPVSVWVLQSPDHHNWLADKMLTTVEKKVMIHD
Chain of Cytochrome P450 3A4 (P08684 whole entry): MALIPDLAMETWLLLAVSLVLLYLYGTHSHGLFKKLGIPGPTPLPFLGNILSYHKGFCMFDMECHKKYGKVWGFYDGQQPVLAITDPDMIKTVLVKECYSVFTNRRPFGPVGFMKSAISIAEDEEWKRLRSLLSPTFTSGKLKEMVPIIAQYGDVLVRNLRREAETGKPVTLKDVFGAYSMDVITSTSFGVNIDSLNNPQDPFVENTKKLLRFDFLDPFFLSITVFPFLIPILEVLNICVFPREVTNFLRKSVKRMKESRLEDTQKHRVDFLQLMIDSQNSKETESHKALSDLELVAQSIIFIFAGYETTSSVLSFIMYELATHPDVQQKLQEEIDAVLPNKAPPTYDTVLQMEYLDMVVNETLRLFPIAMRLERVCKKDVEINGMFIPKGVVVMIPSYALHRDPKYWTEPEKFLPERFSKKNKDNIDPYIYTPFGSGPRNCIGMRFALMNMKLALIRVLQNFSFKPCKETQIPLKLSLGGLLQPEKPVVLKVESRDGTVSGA
Chain of CYP3A4 (P08684 whole entry): as above
Chain of CYP2C9 (P11712 whole entry, canonical isoform): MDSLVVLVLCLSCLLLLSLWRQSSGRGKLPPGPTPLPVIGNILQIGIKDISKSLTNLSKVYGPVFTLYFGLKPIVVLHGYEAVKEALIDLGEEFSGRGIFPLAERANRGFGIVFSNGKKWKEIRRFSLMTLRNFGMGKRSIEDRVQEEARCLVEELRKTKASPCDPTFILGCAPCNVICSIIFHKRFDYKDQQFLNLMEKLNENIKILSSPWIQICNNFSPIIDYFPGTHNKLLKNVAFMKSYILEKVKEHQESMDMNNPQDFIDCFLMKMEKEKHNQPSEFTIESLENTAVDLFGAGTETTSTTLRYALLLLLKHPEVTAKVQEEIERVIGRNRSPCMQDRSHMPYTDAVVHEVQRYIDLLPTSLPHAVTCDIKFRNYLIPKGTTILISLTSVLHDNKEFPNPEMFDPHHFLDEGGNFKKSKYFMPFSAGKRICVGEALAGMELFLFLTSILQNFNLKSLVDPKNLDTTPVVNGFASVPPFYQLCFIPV
Chain of CYP2D6 (P10635 whole entry): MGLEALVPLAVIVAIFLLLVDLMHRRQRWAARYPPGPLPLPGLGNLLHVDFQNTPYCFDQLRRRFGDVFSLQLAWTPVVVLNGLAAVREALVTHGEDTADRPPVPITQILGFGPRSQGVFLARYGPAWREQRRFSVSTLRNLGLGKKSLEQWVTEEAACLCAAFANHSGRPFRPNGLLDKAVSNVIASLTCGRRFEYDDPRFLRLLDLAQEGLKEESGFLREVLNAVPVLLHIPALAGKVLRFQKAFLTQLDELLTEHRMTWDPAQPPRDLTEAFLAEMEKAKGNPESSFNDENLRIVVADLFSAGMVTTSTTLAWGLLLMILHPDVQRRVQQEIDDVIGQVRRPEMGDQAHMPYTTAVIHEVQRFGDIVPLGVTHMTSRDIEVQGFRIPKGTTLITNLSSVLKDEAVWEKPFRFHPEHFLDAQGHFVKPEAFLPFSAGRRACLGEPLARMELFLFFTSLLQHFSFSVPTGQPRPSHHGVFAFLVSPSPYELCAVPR

For `N#Cc1ccc(CNC(=O)CCCCCN2CCN(c3ccccc3-c3ccccc3)CC2)cc1`, the Ki [1] was 0.178 µM and the Ki [2] was 0.626 µM.

In the case of `CCn1cncc1-c1c[nH]c2ccc(S(N)(=O)=O)cc12`, the Ki [3] is reported as over 10 µM, the Ki [4] is reported as over 10 µM and the Ki [5] is reported as 6.42 µM. It also gave a Ki (D(2) dopamine receptor) of over 10 µM and a Ki [6] of 7.27 µM.

For `CCn1cncc1-c1c[nH]c2ccc(I)cc12`, the Ki [3] was over 10 µM, the Ki (D(2) dopamine receptor) was 4.85 µM and the Ki [6] was 1.67 µM.

With `CCn1cncc1-c1c[nH]c2ccc(C(N)=O)cc12` the activity at 25 µM (CYP2C9) was 104%, the Ki [3] was over 10 µM and the Activity (Mus musculus [7]) was “Active”. For the same molecule, the Activity [8] was “Non-Toxic”, the Papp [9] was 2.78 ×10⁻⁶ cm/s and the IC50 (Cytochrome P450 3A4) was 0.31 µM. The Drug metabolism [10] was “Metabolite_Notdetected”, the activity at 40 min, 100 µM (P-glycoprotein (ABCB1)) was 19.3% and the viability at 3 h, 100 µM [11] was 102%. For the same molecule, the Activity (Mus musculus [12]) was “Active”, the Activity [13] was 5.6 and the Ratio Ki (Homo sapiens) was 25. The metabolised at 2 h [14] was 14%, the Retention_time [15] was 1.6 min and the Ki (D(2) dopamine receptor) was over 10 µM. For the same molecule, the activity at 10 µM (CYP2D6) was 43.4%, the IC50 (Cytochrome P450 2D6) was 7.47 µM and the Ki [6] was over 10 µM. For the same molecule, the metabolised at 2 h [16] was 7% and the activity at 10 µM (CYP3A4) was 2.9%.

For `c1ccc(-c2ccccc2N2CCNCC2)cc1`, the Ki [1] was 0.076 µM, the Ki [2] was 1.19 µM and the Ki [17] was 0.596 µM.

Source: ChEMBL document CHEMBL4368858, “Search for a 5-CT alternative. In vitro and in vivo evaluation of novel pharmacological tools: 3-(1-alkyl-1H-imidazol-5-yl)-1H-indole-5-carboxamides, low-basicity 5-HT7 receptor agonists” (Medchemcomm, 2018)
